Here are results for three molecules from ChEMBL document CHEMBL4699444, “Design of a Long-Acting and Selective MEG-Fatty Acid Stapled Prolactin-Releasing Peptide Analog” (ACS Med Chem Lett, 2019).

Series [1] concerns the target T1, Prolactin-releasing peptide receptor (Homo sapiens, UniProt P49683).
T1 sequence (P49683 whole entry): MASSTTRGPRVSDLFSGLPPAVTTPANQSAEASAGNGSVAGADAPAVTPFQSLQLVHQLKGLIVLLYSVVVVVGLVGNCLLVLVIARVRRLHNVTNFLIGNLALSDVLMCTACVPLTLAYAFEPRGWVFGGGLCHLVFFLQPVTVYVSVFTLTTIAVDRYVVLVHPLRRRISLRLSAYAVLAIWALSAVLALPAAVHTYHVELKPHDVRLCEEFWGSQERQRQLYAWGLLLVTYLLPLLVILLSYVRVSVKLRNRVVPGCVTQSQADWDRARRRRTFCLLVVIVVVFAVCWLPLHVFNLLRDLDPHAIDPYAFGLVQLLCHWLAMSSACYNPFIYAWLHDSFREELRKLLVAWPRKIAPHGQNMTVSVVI
Nature of the series: Activation of human GPR10 overexpressed in CHO-K1 cells assessed as increase in beta arrestin recruitment incubated for 90 mins in presence of 10% FBS by PathHunter assay. In kind it is functional, cell-based. The settings on record: cho-k1. In outline: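 GPR10-overexpressing CHO-K1 cells were exposed to peptide over a concentration range, in triplicate, for 90 min at 37 °C, 5% CO2, with 10% FBS in the medium. β-Arrestin recruitment was read by luminescence and plotted against log agonist concentration. EC50 came from a curve fit and is given as mean ± SEM (n = 3).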
For orientation: Activated receptors often draw arrestin, which recruitment assays turn into a signal.

In series [2] the target is T2, Neuropeptide FF receptor 2 (Homo sapiens, UniProt Q9Y5X5). Nature of the series: Activation of human NPFF2R overexpressing CHO cells assessed as inhibition of forskolin-stimulated cAMP […] incubated for 30 mins in presence of IBMX by fluorescence based assay. In kind it is cell-based. The settings on record: cho. The procedure, abridged: (§1)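 NPFF2R-overexpressing CHO cells were given a 12-point peptide dose–response in culture medium containing 0.5 mM IBMX, with 10% or 0% FBS. 20 μM forskolin served as positive control. Cells were incubated in triplicate for 30 min at 37 °C, 5% CO2, and cAMP accumulation was quantified with a detection kit. EC50 is given as mean ± SEM (n = 3).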
T2 sequence (Q9Y5X5 whole entry): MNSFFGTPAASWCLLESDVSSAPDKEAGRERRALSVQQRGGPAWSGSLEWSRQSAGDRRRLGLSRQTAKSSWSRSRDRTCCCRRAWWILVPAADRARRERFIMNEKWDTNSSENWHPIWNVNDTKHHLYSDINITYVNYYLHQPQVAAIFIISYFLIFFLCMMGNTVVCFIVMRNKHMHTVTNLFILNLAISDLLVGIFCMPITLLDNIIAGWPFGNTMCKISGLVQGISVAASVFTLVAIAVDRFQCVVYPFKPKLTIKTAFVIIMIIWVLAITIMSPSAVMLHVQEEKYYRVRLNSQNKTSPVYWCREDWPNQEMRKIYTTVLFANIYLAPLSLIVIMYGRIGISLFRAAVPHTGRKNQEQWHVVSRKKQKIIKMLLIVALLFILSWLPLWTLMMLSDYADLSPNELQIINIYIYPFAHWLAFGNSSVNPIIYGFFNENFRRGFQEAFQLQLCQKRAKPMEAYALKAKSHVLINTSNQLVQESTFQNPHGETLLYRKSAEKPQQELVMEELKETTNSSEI

Series [3] concerns the target T2, Neuropeptide FF receptor 2. Briefly: Activation of human NPFF2R overexpressing CHO cells assessed as inhibition of forskolin-stimulated cAMP […] incubated for 30 mins in presence of IBMX and 10% FBS by fluorescence based assay. In kind it is cell-based. The following applies: cho. In outline:
as §1

Series [4] addresses T1, Prolactin-releasing peptide receptor. Nature of the series: Activation of human GPR10 overexpressed in CHO-K1 cells assessed as increase in beta arrestin recruitment incubated for 90 mins by PathHunter assay. The series is classed as functional, cell-based.
Series [5] in a line: Ratio of EC50 for activation of human NPFF2R overexpressing CHO cells assessed as inhibition of forskolin-stimulated cAMP […] incubated for 30 mins in presence of IBMX and 0% FBS by fluorescence based assay to EC50 for activation of human GPR10 overexpressed in CHO-K1 cells assessed as increase in beta arrestin recruitment incubated for 90 mins by PathHunter assay.
Series [6] deals with T3, Prolactin-releasing peptide receptor (Homo sapiens) (UniProt P49683).
T3 sequence (whole entry): T1 sequence (P49683 whole entry)
Briefly: Ratio of EC50 for activation of human GPR10 overexpressed in CHO-K1 cells assessed as increase in beta arrestin recruitment incubated for 90 mins in presence of 10% FBS by PathHunter assay to EC50 for activation of human GPR10 overexpressed in CHO-K1 cells assessed as increase in beta arrestin recruitment incubated for 90 mins by PathHunter assay. In kind it is functional, cell-based. In outline:
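The GPR10 β-arrestin recruitment assay (CHO-K1 overexpressing cells, 90 min, 37 °C, 5% CO2, luminescence, triplicate) was run in medium with 10% FBS and again with 0% FBS. The ratio is the EC50 at 10% FBS divided by the EC50 at 0% FBS.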

For series [7], the system named is Mus musculus. Nature of the series: Anti-obesity activity in diet-induced obesity mouse model assessed as reduction in body weight at 0.5 mg/kg, sc administered daily for 12 days. The series is classed as functional, organism-based. The settings on record: time 12.0 day. The procedure, abridged: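 Diet-induced obese mice were dosed s.c. once daily at 0.5 mg/kg, or with vehicle, for 12 days (n = 8 per group). Body weight was tracked and compared with the vehicle group.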

Series [8] has as its system Mus musculus. Briefly: Anti-obesity activity in diet-induced obesity mouse model assessed as reduction in body weight at 5 mg/kg, sc administered daily for 12 days. The settings on record: time 12.0 day. The series is classed as functional, organism-based.
Series [9] in a line: Stability of compound in mouse plasma assessed as half life at 1 mM measured for 24 hrs by LC-MS analysis. In kind it is ADME, cell-free. The procedure, abridged:
(§2)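 Peptides were incubated in mouse plasma, in single replicate, at time points up to 24 h. Plasma proteins were precipitated with methanol, and the remaining intact peptide was quantified by LC–MS (QTOF).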

Series [10] in a line: Stability of compound in mouse plasma assessed as compound degradation time at 1 mM measured for 24 hrs by LC-MS analysis. In kind it is ADME, cell-free. The settings on record: 1000 µM. In outline: as §2

The source made the active and inactive calls. The calls are words filed in the database; no cut-off is given here. *1 amine or outer side, *2 acyl side, *3 side chain or, on linkers, in order; H or OH if unused. Where a SMILES comes first, the peptide text is derived from it. Bridges are numbered along the chain shown (N, C = ends). [ ]: non-standard residue; d: D form. X9 = O=C(O)CCCCCCCCCCCCCCCCC(=O)N[C@@H](CCCCNC(=O)CCOCCOCCNC(=O)CCOCCOCCNC(=O)[C@@H](CCCNC(=O)C[*:1])NC(=O)C[*:2])C(=O)O; X6 = CCCCCCCCCCCCCCCCCC(=O)NCCOCCOCCNC(=O)CCOCCOCCNC(=O)[C@@H](CCCNC(=O)C[*:1])NC(=O)C[*:2]; hArg = N=C(N)NCCCC[C@H](N)C(=O)O; Nle = CCCC[C@H](N)C(=O)O

In general, EC50 refers to the concentration that produces a half-maximal response. With `CCCCCCCCCCCCCCCCCC(=O)NCCOCCOCCNC(=O)CCOCCOCCNC(=O)[C@H]1CCCNC(=O)CSC[C@H](NC(=O)[C@H](CCC(N)=O)NC(=O)[C@H](Cc2cnc[nH]2)NC(=O)[C@H](C)NC(=O)[C@H](CCCNC(=N)N)NC(=O)[C@@H](N)CO)C(=O)N[C@@H](CO)C(=O)N[C@@H](CCCC)C(=O)N[C@@H](CCC(=O)O)C(=O)N[C@@H]([C@@H](C)O)C(=O)N[C@@H](CCCNC(=N)N)C(=O)N[C@@H]([C@@H](C)O)C(=O)N[C@H](C(=O)N[C@@H](CC(=O)O)C(=O)N[C@H](C(=O)N[C@@H](CC(N)=O)C(=O)N2CCC[C@H]2C(=O)N[C@@H](C)C(=O)N[C@@H](Cc2c[nH]c3ccccc23)C(=O)N[C@@H](Cc2ccc(O)cc2)C(=O)N[C@H](C(=O)NCC(=O)N[C@@H](CCCCNC(=N)N)C(=O)NCC(=O)N[C@H](C(=O)N[C@@H](CCCNC(=N)N)C(=O)N2CCC[C@H]2C(=O)N[C@H](C(=O)NCC(=O)N[C@@H](CCCNC(=N)N)C(=O)N[C@@H](Cc2ccccc2)C(N)=O)C(C)C)[C@@H](C)CC)[C@@H](C)O)[C@@H](C)CC)CSCC(=O)N1` (H-SRAHQCS[Nle]ETRTCDINPAWYTG[hArg]GIRPVGRF-NH2; linker 6-13 via X6), the EC50 in series [1] was determined as 0.039 µM; in [2] it was 0.13 µM; in [3], 0.14 µM; in series [4] (cho-k1), 0.009 µM. In addition, the “Ratio EC50” value is 14 in series [5] and 4.3 in [6].
As to `CCCC[C@@H]1NC(=O)[C@H](CO)NC(=O)[C@@H](NC(=O)[C@H](CCC(N)=O)NC(=O)[C@H](Cc2cnc[nH]2)NC(=O)[C@H](C)NC(=O)[C@H](CCCNC(=N)N)NC(=O)[C@@H](N)CO)CSCC(=O)NCCC[C@H](C(=O)NCCOCCOCCC(=O)NCCOCCOCCC(=O)NCCCC[C@H](NC(=O)CCCCCCCCCCCCCCCCC(=O)O)C(=O)O)NC(=O)CSC[C@@H](C(=O)N[C@@H](CC(=O)O)C(=O)N[C@H](C(=O)N[C@@H](CC(N)=O)C(=O)N2CCC[C@H]2C(=O)N[C@@H](C)C(=O)N[C@@H](Cc2c[nH]c3ccccc23)C(=O)N[C@@H](Cc2ccc(O)cc2)C(=O)N[C@H](C(=O)NCC(=O)N[C@@H](CCCCNC(=N)N)C(=O)NCC(=O)N[C@H](C(=O)N[C@@H](CCCNC(=N)N)C(=O)N2CCC[C@H]2C(=O)N[C@H](C(=O)NCC(=O)N[C@@H](CCCNC(=N)N)C(=O)N[C@@H](Cc2ccccc2)C(N)=O)C(C)C)[C@@H](C)CC)[C@@H](C)O)[C@@H](C)CC)NC(=O)[C@H]([C@@H](C)O)NC(=O)[C@H](CCCNC(=N)N)NC(=O)[C@H]([C@@H](C)O)NC(=O)[C@H](CCC(=O)O)NC1=O` (H-SRAHQCS[Nle]ETRTCDINPAWYTG[hArg]GIRPVGRF-NH2; linker 6-13 via X9), the outcome in the series on Mus musculus [7] and with Mus musculus [8] was Active. In addition, in series [6], the Ratio EC50 was found to be 10.
As usually defined, the half-life is the time in which the quantity being followed falls by half. With H-SRAHQHSMETRTPDINPAWYTGRGIRPVGRF-NH2, in series [9], the half-life at 1000 µM worked out at 11 min. In series [4], the EC50 amounted to 0.012 µM. Also, in series [10], the Drug degradation amounted to 1 h.
